From the EternaBench riboswitch data

Assays:
MS2 coat protein [1] = assay: apparent Kd, MS2 coat protein; higher = weaker binding; RNA-MaP array; tryptophan 2.4 mM where present
Procedure, shortened: (§1)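 SNAP-549-labelled MS2 coat protein, doubled from 0.7 or 1.5 nM to 3 µM, was titrated over designs transcribed by stalled E. coli RNA polymerase on Illumina sequencing-chip clusters. Titrations were run without and then with constant ligand in 100 mM Tris-HCl pH 7.5, 80 mM KCl, 4 mM MgCl2, BSA, DTT, yeast tRNA and Tween-20. The apparent Kd is the median of filtered per-cluster fits to green signal normalised to red-channel RNA signal and control-cluster median Fmax.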

MS2 coat protein [2] = assay: apparent Kd, MS2 coat protein; higher = weaker binding; RNA-MaP array; theophylline 2 mM where present
Procedure, shortened: as §1

[3] = designed as: OFF switch for tryptophan, no ligand
[4] = ligand present: tryptophan, designed as: OFF switch for tryptophan
[5] = designed as: ON switch for tryptophan, no ligand
[6] = ligand present: tryptophan, designed as: ON switch for tryptophan
[7] = designed as: OFF switch for theophylline, no ligand
[8] = ligand present: theophylline, designed as: OFF switch for theophylline
[9] = designed as: ON switch for theophylline, no ligand
[10] = ligand present: theophylline, designed as: ON switch for theophylline

Sequence | apparent Kd (MS2 coat protein [1]; [3]) [nM] | apparent Kd (MS2 coat protein [1]; [4]) [nM] | apparent Kd (MS2 coat protein [1]; [5]) [nM] | apparent Kd (MS2 coat protein [1]; [6]) [nM] | further results
UAUAAUAACUCGGCCGCCACUGGCACAUGAGGAUCACCCAUGUCUAUAUAUAAUAUAUAGUUGCACAGGACCGGGAGAUAUAUAU | 8.95 | 8.21 |  |  | 
UAAUAAUUCCUCAUGUCACGAGUGGCAUAACGAGGACCGGUACGGCCGCCACUCGAACAUGAGGAUCACCCAUGUAGCCACUCGA |  |  | 143 | 113 | 
GGAUAGGACACGGCCGCCACUAGCUAGGAUACUAGCAACAUUUCCUCACAUGAGGAUCACCCAUGUAGGACCGGGUGUCCUAUCG | 111 | 135 |  |  | 
AAUACCGGAUCGGCCGCCACUGGUUGGCCCUGUGUACAUGAGGAUCACCCAUGUCCAUCCCAAACCAGGACCGGGAUCUUUGUGC |  |  | 12 | 10.2 | 
AGGUGCGGCACGGCCGCCACUGCGGUGGUGUGACAUGAGGAUCACCCAUGUUGUCAUGCGGCCCUUAGGACCGGGUGGCGUGCCU | 39.7 | 46 |  |  | 
AUACAUGAGGAUCACCCAUGUGAUGGCCGGCGAGGACCGGUACGGCCGCCACUCGUGAUCCGUCCUGAAAGCAAAGCUUCCAGCA |  |  | 182 | 239 | 
GGGAGGGAGGCGGCCGCCACUGAUUUUCAUAUAUAUAUAACAUGAGGAUCACCCAUGUGGAUAUACAGGACCGGGCCUUUUUUUU |  |  | 19.8 | 13.2 | 
AACAUGAGGAUCACCCAUGUCCCAUGUGAACGAGGACCGGUACGGCCGCCACUCGAAUAAGGCGGCACAUGAGGAUCACCCACAU |  |  | 168 | 373 | 
AGAGGUAUACAUGGAAACAUGUAUAUUUCACGAGGACCGGUACGGCCGCCACUCGGUACCGGAAACACAUGAGGAUCACCCAUGU | 18.7 | 16.9 |  |  | 
ACAUGAGGAUCACCCAUGUGAAGCAGGGUACGAGGACCGGUACGGCCGCCACUCGAGGAUUAUGCCGAGUGAAUGGCAACGAUGU | 14.4 | 15.4 |  |  | 
GGGUCAGGCGCGGCCGCCACUGCGGUGAUGUGACAUGAGGAUCACCCAUGUUGUCAUGUGGCACAUAGGACCGGGUGCCUGGCCC | 30.1 | 29.9 |  |  | 
AUCAUAAUAGACUCGUUAGAUUAUAUGGAACGAGGACCGGUACGGCCGCCACUCGUGAUGUACAUGAGGAUCACCCAUGUUAGCA |  |  | 13.5 | 13.5 | 
AACAUGAGGAUCACCCAUGUCCCAUGUGAACGAGGACCGGUACGGCCGCCACUCGACCGAGGCGGCACAUGAGGAUCACCCGCAU |  |  | 375 | 926 | 
CCAUAAGUACCGGUCCUCAGAUCCUCAUGACGAGGACCGGUACGGCCGCCACUCGAAACAUGAGGAUCACCCAUGUAAUAAUACC | 39.2 | 26.4 |  |  | 
CACGAAAGAUCGGCCGCCACUAAUCUAUGUGUUCUUUCACAUGAGGAUCACCCAUGUUCUUGCGUUAGGACCGGGAUUGAGCGUG | 34.1 | 36.4 |  |  | 
AAUUCAAGGUUCUUGAUGUAUUAUAUAUUUCGAGGACCGGUACGGCCGCCACUCGUUAAUUACAUGAGGAUCACCCAUGUUAGCU | 17 | 20.9 |  |  | 
ACAUGAGGAUCACCCAUGUAACGGCAUAAUCGAGGACCGGUACGGCCGCCACUCGGAAUCAGUGACAGGCAUAUUUAUUAUAAGA | 9.88 | 10 |  |  | 
AACAUGAGGAUCACCCAUGUGUCCUCGAAACGAGGACCGGUACGGCCGCCACUCGAAUAAGCUGUUGACGAAAAGUCAGCAGCAA | 257 | 670 |  |  | 
AUAACAUGAGGAUCACCCAUGUAUUGGUAACGAGGACCGGUACGGCCGCCACUCGUAUUUUGGUGGUAUUAUAUAUAUAUGAUUA |  |  | 20.8 | 19.7 | 
GAUAUUUGAAAACAAAUAUCAGUGGGUGAACGAGGACCGGUACGGCCGCCACUCGGACAUGAGGAUCACCCAUGUCCAUGUGAAA | 15.6 | 37.4 |  |  | 
CGCAACAUGAGGAUCACCCAUGUAAUGACGCGAGGACCGGUACGGCCGCCACUCGCCUGCCAAUGAGCGCAUGCGGCCUGGGUAU | 11.6 | 14.5 |  |  | 
GCUCACAUGAGGAUCACCCAUGUACGUCCGCGAGGACCGGUACGGCCGCCACUCGUGUUAGCUUCAAACUUGUUAGUGUUAAACA |  |  | 40.4 | 16.1 | 
GUCUUUGACGAUCUGGGAAAACCAGAUCGACGAGGACCGGUACGGCCGCCACUCGUGUUUUCUUUACAUGAGGAUCACCCAUGUA |  |  | 13.1 | 12.7 | 

Sequence | apparent Kd (MS2 coat protein [1]; [3]) [nM] | apparent Kd (MS2 coat protein [1]; [4]) [nM] | apparent Kd (MS2 coat protein [1]; [5]) [nM] | apparent Kd (MS2 coat protein [1]; [6]) [nM] | further results
CCGCCUGCCUCACAUGAGGAUCACCCAUGUCGAGGACCGGUACGGCCGCCACUCGUCGUCGGUAAUACAGGCAUUGAAUAAUAUA | 11.2 | 45.1 |  |  | 
AUUCAUGGAAACAUGACAUAGGGAUCACUCCGAGGACCGGUACGGCCGCCACUCGCGAGGAGGCACAUGAGGAUCACCCAUGUUA |  |  | 49 | 39.7 | 
AAUUAGAUGUCGGCCGCCACUGAUGUGUCUGUUGCGUCCAGUGUGUACAUGAGGAUCACCCAUGUCAGGACCGGGACUUUAAAUU | 11 | 34 |  |  | 
ACGCUGCAUAGGAAAACUAUGUAGCGAAAUCGAGGACCGGUACGGCCGCCACUCGUCCUCAACAUGAGGAUCACCCAUGUAAUAA | 19.9 | 34.7 |  |  | 
CACAGUGCGAAUUUGAAUUCGCACGAUCCUCGAGGACCGGUACGGCCGCCACUCGCGCGGGUCGUACAUGAGGAUCACCCAUGUC |  |  | 166 | 842 | 
GCAUCCUAGUCGGCCGCCACUGCAAUUGUAAUACUGCUACAUGAGGAUCACCCAUGUCCAUGUAGCAGGACCGGGACUAGGAUGC |  |  | 578 | 79.8 | 
UUACCGUAAGGUAUACCGGUCUACAAUAAUCGAGGACCGGUACGGCCGCCACUCGAUGUGUAAUCACAUGAGGAUCACCCAUGUA |  |  | 23.3 | 18.5 | 
ACACAAUACAUGAGGAUCACCCAUGUAUAACGAGGACCGGUACGGCCGCCACUCGAAUACUGUAAUCCUCGGAAUAUUAUGUGAA | 39 | 19.1 |  |  | 
GAUCGAAAUAACGCAUAGGAAAACUAUGCGCGAGGACCGGUACGGCCGCCACUCGUCCUCACAUGAGGAUCACCCAUGUACGAUC | 22.4 | 58.6 |  |  | 
AUUGUGAAGUCGGCCGCCACUGGUUAGUUUAACCUCAUGUAACAUGAGGAUCACCCAUGUAAUGACAGGACCGGGACAAUAGUAA | 187 | 151 |  |  | 
AAAGAUCGGAAACGAUCGGCGGCUUGGGCGCGAGGACCGGUACGGCCGCCACUCGGGAAACAUGAGGAUCACCCAUGUUGCUUCU | 10.9 | 12 |  |  | 
GCGGAAUAAUCGGCCGCCACUAUGAGACAGGAAACUGUCACAUGAGGAUCACCCAUGUAUCCUCAUAGGACCGGGAUUAAAACGC |  |  | 76.3 | 19.4 | 
AAUAAUAGGUGAUCUUGUGUCGUACCGUAACGAGGACCGGUACGGCCGCCACUCGAACAUGAGGAUCACCCAUGUAUGUAUGAUA |  |  | 171 | 128 | 
UCGUUUUAGUCGGCCGCCACUGUAUGCAUGUUUAACAUGAGGAUCACCCAUGUCCCGUACUAUUUCAGGACCGGGACGUAAUCGA |  |  | 322 | 156 | 
CUACAUGUAGUUAAACCGGUCAACAAUAAUCGAGGACCGGUACGGCCGCCACUCGAUGUGUUAUACACAUGAGGAUCACCCAUGU |  |  | 23.2 | 18.9 | 
GGCGGACUUAUAGAUACCAGCACAUGAGGAUCACCCAUGUUUGGUCGCACCUCAGUCCUGUGCCCUUGGCAGCUAUGAUAGAUUU |  |  |  |  | apparent Kd (MS2 coat protein [2]; [7]): 17.3 nM; apparent Kd (MS2 coat protein [2]; [8]): 95.1 nM
CUGGCAGGAUGAUCCGCUGUCAGGGCUGAUACCAGCCACGAAAGUGGCCCUUGGCAGCAGCAAACAUGAGGAUCACCCAUGUAAA |  |  |  |  | apparent Kd (MS2 coat protein [2]; [9]): 144 nM; apparent Kd (MS2 coat protein [2]; [10]): 266 nM
ACACACAUGAGGAUCACCCAUGUAAUAGAUACCAGUGACGCGGUGCACCCUUGGCAGCUGCUGCUGAGUGAUGGUUCCCUCGGAA |  |  |  |  | apparent Kd (MS2 coat protein [2]; [7]): 21.1 nM; apparent Kd (MS2 coat protein [2]; [8]): 34.7 nM
UUUGAUAGGACAGAUACCAGCGUGUUAUAGAACAUGAGGAUCACCCAUGUAGUGAUCAAGCGCCCUUGGCAGCUGGUUUGUUAGG |  |  |  |  | apparent Kd (MS2 coat protein [2]; [9]): 229 nM; apparent Kd (MS2 coat protein [2]; [10]): 395 nM
ACAUGAAGAACAGCGGUGGGCGCGCUCGAUACCAGUAUUUUAACCUACCCUUGGCAGCGACAUGAGGAUCACCCAUGUGAGAUGA |  |  |  |  | apparent Kd (MS2 coat protein [2]; [7]): 17.3 nM; apparent Kd (MS2 coat protein [2]; [8]): 26.9 nM
CGAUGAUCGAGGGAUACCAGAAAUGGUAUUCCUUUAUUUCUUACAUGAGGAUCACCCAUGUUCCCUUGGCAGCUUUUGAUCAUCG |  |  |  |  | apparent Kd (MS2 coat protein [2]; [7]): 86.5 nM; apparent Kd (MS2 coat protein [2]; [8]): 149 nM
AAUAAAUCACAUGAGGAUCACCCAUGUGAUACCAGCCUGGAAACAGGCCCUUGGCAGCACAUGAGGAUCACCCAUGUGCUAAAUA |  |  |  |  | apparent Kd (MS2 coat protein [2]; [7]): 8.81 nM; apparent Kd (MS2 coat protein [2]; [8]): 8.4 nM
